Compound activity as filed in PubChem.
M1 ag – M1 muscarinic receptor agonists, primary screen, CHO-M1 cells, Fluo-4 calcium, agonist mode. Muscarinic acetylcholine receptor M1. Fluo-4 calcium fluorescence; hits give high values. B-score at 10 µM. 64,000 compounds, 3% hits. AID 626, 2007;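 active = fluorescence rise, raw or as B-score row- and column-corrected plate score, outside the 99.7% band of its plate's samples, either direction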
M1 antag – antagonists of rat M1 muscarinic receptor; AID 628, 2007; 64,000 compounds, 3.4% hits; CHO-M1 cells, Fluo-4 calcium, ACh EC80 antagonist mode; hits give low values; B-score at 10 µM; Muscarinic acetylcholine receptor M1 (Rattus norvegicus), P08482;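 active = calcium fluorescence response, raw or row-and-column corrected B-score, differing from the plate sample mean either way at a set confidence level, mostly lower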
hDAT+cocaine – changed hDAT dopamine uptake under cocaine IC80, either direction, primary screen, cocaine antagonist project, cell-based, LLC-PK1 hDAT, [14C]-dopamine uptake, MLSMR; LLC-PK1 hDAT cells, [14C]-dopamine uptake with cocaine IC80; actives deviate in either direction; B-score at 10 µM; 110,000 compounds, 1.3% hits; AID 449768, 2010;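 active = Z score or B-score, a plate-position-corrected score, falls beyond the plate's 99.7% confidence bounds, in either direction; inactive = both scores lie inside the 99.7% bounds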;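 note: scored against the spread of the other compound wells on the same plate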
Target sequence (Q01959 whole entry, looked up): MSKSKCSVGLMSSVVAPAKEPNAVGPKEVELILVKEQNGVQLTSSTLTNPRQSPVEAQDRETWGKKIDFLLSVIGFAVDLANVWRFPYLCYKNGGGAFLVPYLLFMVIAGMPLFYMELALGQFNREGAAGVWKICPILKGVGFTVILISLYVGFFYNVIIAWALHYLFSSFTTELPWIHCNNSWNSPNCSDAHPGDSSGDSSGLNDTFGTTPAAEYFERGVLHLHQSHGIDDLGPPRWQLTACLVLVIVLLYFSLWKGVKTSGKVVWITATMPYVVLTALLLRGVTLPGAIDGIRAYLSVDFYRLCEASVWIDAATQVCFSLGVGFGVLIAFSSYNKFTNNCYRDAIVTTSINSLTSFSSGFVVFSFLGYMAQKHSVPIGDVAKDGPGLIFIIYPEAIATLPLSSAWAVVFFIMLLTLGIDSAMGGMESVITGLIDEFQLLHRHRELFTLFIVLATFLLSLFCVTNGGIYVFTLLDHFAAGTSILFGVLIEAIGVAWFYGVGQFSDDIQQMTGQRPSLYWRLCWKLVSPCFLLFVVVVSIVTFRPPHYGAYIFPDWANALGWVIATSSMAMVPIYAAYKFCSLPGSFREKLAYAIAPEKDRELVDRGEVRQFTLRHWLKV
HEK293 NFkB inh – inhibitors of PMA/ionomycin-induced NF-kB reporter, primary screen, antigen receptor NF-kB inhibitor project, cell-based, HEK-293 luciferase reporter, luminescence; AID 465, 2006; 62,000 compounds, 0.21% hits; HEK-293 NF-kB luciferase reporter; inhibition, % at 3 µM;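 active = inhibition above the mean of all tested compounds plus 3 SD, cut at about 40% in these data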;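 note: 0% = stimulated DMSO wells and 100% = 10 µM reference inhibitor 5653914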
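Timing: 1 h pretreatment, 16 h stimulation, 37 °C; system: HEK-293 cells with stable firefly luciferase reporter driven by four HIV NF-kB elements; doses: 3 µM once, 0.30% DMSO; measured by: luciferase luminescence; control set: DMSO and 10 µM reference inhibitor; repeats: single test; reagent: PMA plus ionomycin mix as NF-kB-activating stimulus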
Jurkat tox 60K – cytotoxicity toward Jurkat T cells, primary screen, cytotoxicity control, cell-based, Jurkat E6.1, 60K MLSMR library; Jurkat E6.1 viability, ATP luminescence, 48 h; inhibition, % at 4 µM; 56,000 compounds, 1.2% hits; AID 463, 2006;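 active = inhibition above the mean inhibition of all tested compounds plus 3 SD, cut at about 28% in these data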
D1 allo mod – D1 CRE-luciferase signal change, two-sided – cell-based, HEK293 D1, dopamine EC30, D1 allosteric modulator project, primary screen; dopamine EC30 potentiation; actives deviate in either direction; B-score at 10 µM; 58,000 compounds, 5.9% hits;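 active = luminescence count or its row- and column-corrected plate score outside the 99.7% band of the plate's sample wells, on either side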
M1 ag confirm – rat M1 muscarinic receptor agonists, confirmation, CHO-M1 cells, Fluo-4 calcium, duplicate retest | 1,700 compounds, 19% hits | fluorescence change (max-min) at 10 µM | Fluo-4 calcium fluorescence, agonist mode; actives lie on both sides | AID 1488, 2009 | shares compounds with M1 ag;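 active = fluorescence change differs from the solvent-only DMSO control mean at a set confidence level in both duplicate runs; inconclusive = differs from solvent-only control mean in just one of two runs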;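 note: an EC20 dose of acetylcholine follows compound addition during the same imaging run; raw fluorescence intensity difference in instrument units with no normalization to controls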
M4 ag counter – agonist activity at rat M4 receptor, confirmation, counter-screen for M1 allosteric modulator project, cell-based, agonist mode. shares compounds with M1 ag. CHO M4/Gqi5 cells, Fluo-4 calcium fluorescence; actives lie on both sides. fluorescence change (max-min) at 10 µM. 1,700 compounds, 9% hits. AID 1741, 2009;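 active = fluorescence change differing from the plate's solvent-only control wells at 99.7% confidence in both duplicates, whether higher or lower; inconclusive = differs from solvent controls in only one of two duplicates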
Starred values were filed as active, the others as inactive; ? = inconclusive; · = no result given. Most compounds without a hit are left out; they make up all but 7.6% or so of the library.

SMILES	M1 ag	M1 antag	hDAT+cocaine	HEK293 NFkB inh	Jurkat tox 60K	D1 allo mod	M1 ag confirm	M4 ag counter
O=C(O)c1ccc(CSCc2ccccc2F)o1	6.8*	-1.1	-0.097	2	6	0.049	-23	-32
COc1ccc(CCNC(=O)CSc2nnc(CNc3ccc(Cl)cc3)o2)cc1OC	-2.2*	0.015	1.1	4	7	0.053	-15	-64
CCC(C)(C)NC(=O)CN(C(=O)c1snc(C(N)=O)c1N)c1ccc(OC)c(OC)c1	·	·	0.0063	·	·	·	·	·
Cc1c(C(=O)NCC2COc3ccccc3O2)oc2ccc(S(=O)(=O)N3CCOCC3)cc12 (stereo not drawn)	16*	-2.4*	2	29	·	·	-13	?
CCCN(CCC)S(=O)(=O)c1ccc(C(=O)N2CCC(=O)c3ccccc32)cc1	3.3*	-2.8*	-0.19	14	11	-0.14	-18	-64
OCCc1ccccc1	·	·	-1.9	·	·	·	·	·
Cc1nc2sc(C(c3ccc(Cl)cc3)N3CCN(CCO)CC3)c(O)n2n1 (stereo not drawn)	0.73	-0.0018	0.57	13	-1	-0.59	·	·
O=S(=O)(Nc1ccc2nc(C(F)(F)F)[nH]c2c1)c1ccccc1	2.4*	-0.22	-0.1	8	6	-1.3	-20	-32
c1ccc2c(CCNc3ncnc4nc[nH]c34)c[nH]c2c1	3.9*	-0.17	0.032	7	88*	-5.5*	-9.3	-20
Cn1c(SCC(=O)Nc2nccs2)nnc1-c1ccco1	·	·	0.39	·	·	·	·	·
CC(C)CC(C(=O)Nc1ccc2c(c1)OCCO2)N1C(=O)c2ccccc2C1=O (stereo not drawn)	0.6	0.071	0.047	10	-11	-0.28	·	·
Cc1c(C(=O)NCCC2=CCCCC2)oc2ccc(S(=O)(=O)N3CCC4(CC3)OCCO4)cc12	9*	-1.4	0.84	29	·	·	-17	?
CC1(C)Cc2c(C#N)c(SCC(=O)c3ccccc3)nc(N3CCOCC3)c2CO1	6.7*	-0.6	1.2	1	0	-3.3*	-18	?
Cc1ccc(C2CC(c3ccco3)n3ncnc3N2)cc1 (stereo not drawn)	-1	-0.83	-0.073	·	·	·	·	·
CC1(C)CC(=O)C2=C(C1)N(c1cccc(O)c1)C1=C(C2)C(=O)CC(C)(C)C1	22*	-0.53	-0.63	21	5	5.6*	221*	170*
O=C(CSCc1c(F)cccc1Cl)NCc1ccco1	1.5*	-0.42	-0.076	12	-6	1.1	-17	-23
COc1cccc(-c2nn3c(-c4cccc(C)c4)nnc3s2)c1	24*	-0.15	0.53	10	-1	1.3	?	-33
C=C1c2cc(C)ccc2NC(=O)N1c1ccc(C)cc1	·	·	0.096	·	·	·	·	·
CC(C)c1ccc(C2NC(C(=O)O)CS2)cc1 (stereo not drawn)	·	·	-1.4	·	·	·	·	·
Cc1cc(N2CCN(c3ccccc3)CC2)n2c(n1)nc1ccccc12	7.5*	-0.41	0.93	-2	4	0.36	-32*	-63
Cc1c(NC(=O)c2cccc(F)c2)c(=O)n(-c2ccccc2)n1C	8.9*	-6.5*	-0.92	3	-3	-0.71	-14	?
Oc1ccccc1C1Nc2cccc3cccc(c23)N1	2.7*	0.034	-0.32	10	3	-0.29	?	-22
CCOc1ccc(C2C=C(c3ccc(F)cc3)Nc3ncnn32)cc1 (stereo not drawn)	25*	-0.6	-0.13	4	4	-0.66	146*	94
CC(C)N(C(=O)NC(=O)NCC1CCCO1)S(C)(=O)=O (stereo not drawn)	0.27	0.44	-1.8	22	4	-0.26	·	·
O=C(O)c1ccccc1NCN1C(=O)C2CC=C(Cl)CC2C1=O (stereo not drawn)	-2.2*	-0.34	-1.5	5	-1	0.042	-26*	?
SMILES	M1 ag	M1 antag	hDAT+cocaine	HEK293 NFkB inh	Jurkat tox 60K	D1 allo mod	M1 ag confirm	M4 ag counter
COc1cccc(=O)c2c(C)oc(C)c12	44*	0.71	-1	10	-12	-0.18	536*	502*
N#Cc1cc2c(nc1SCC(=O)Nc1sc3c(c1C#N)CCC3)CCCC2	·	·	-0.71	·	·	·	·	·
O=C(CC(NS(=O)(=O)c1ccc(Cl)cc1)c1ccco1)NCc1ccco1 (stereo not drawn)	-2.9*	0.018	0.048	10	1	-0.36	?	-55
CCOC(=O)C1CCCN(C(=O)CCCn2nc(C)n3c(cc4sccc43)c2=O)C1 (stereo not drawn)	42*	-0.67	1.4	10	2	1.3	335*	?
CCOC(=O)c1oc2cccc(O)c2c1CN(Cc1ccccc1)C(C)=O	2.6*	0.73	-1.6	10	7	2	?	-44
O=C(Nc1cccc(-c2cnc3ccccc3n2)c1)c1ccco1	4.3*	-0.44	2.5	-8	-2	-1.9	?	-44
Nc1cccc(Cl)c1N1CCOCC1	·	·	1.1	·	·	·	·	·
CC(C)CC(=O)Nc1ccc2oc(-c3ccncc3)nc2c1	-0.42	-1.7	0.027	4	0	-0.63	·	·
COc1ccc(CNC2CC(=O)N(C)C2=O)cc1 (stereo not drawn)	3.4*	0.22	-0.56	-5	0	-0.7	-14	-50
FC(F)(F)c1nnc2sc(-c3ccncc3)nn12	0.26	0.18	-0.92	4	-1	0.23	·	·
O=C(OC(C(=O)NC1CCCC1)c1ccccc1F)c1ccco1 (stereo not drawn)	0.41	-0.34	3.1	9	0	0.015	·	·
CN1C=CC2=C(C#N)C(N)C(C#N)(C#N)C(c3ccccc3)C2C1 (stereo not drawn)	34*	-0.34	-1	10	·	-4.4	187*	179*
O=C(CN1C(=O)NC2(CCCCCCC2)C1=O)N1CCOCC1	-0.23	0.0073	-0.5	7	0	0.91	·	·
